Rows were chosen to be rich in hits. Some 1.7% of all compounds tested hit in one or more screens of this group.
LMPTP block: LMPTP (human) inhibition | AID 651560 | 0.22% of 360,000 active | recombinant LMPTP-A, OMFP fluorogenic substrate, fluorescence intensity | inhibition, % at 20 µM;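 active = compounds that cut the enzyme signal by at least half of the control window in the single-dose screen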;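 also: plate controls were DMSO wells with enzyme plus substrate for no effect and substrate without enzyme for full effect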
Target sequence (P24666 whole entry, looked up): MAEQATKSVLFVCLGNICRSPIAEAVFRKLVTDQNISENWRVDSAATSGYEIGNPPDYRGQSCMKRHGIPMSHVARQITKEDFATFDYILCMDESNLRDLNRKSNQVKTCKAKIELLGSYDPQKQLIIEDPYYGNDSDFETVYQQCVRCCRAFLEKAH
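Test system: LMPTP-A phosphatase enzyme; input: 0.625 nM LMPTP-A final; reagent: OMFP substrate, 400 µM final; compound dosing: 20 µM single dose, 3% DMSO; incubation: 50 min dark incubation at room temperature; measured by: endpoint fluorescence intensity from OMFP dephosphorylation; measure: % inhibition relative to no-enzyme and uninhibited control wells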
DNMT1 inh: inhibitors of human DNMT1; P26358; AID 588458; 0.83% of 360,000 active; DNMT1 molecular beacon, Hinp1I cleavage, fluorescence; inhibition (reported as % activation of signal), % at 10 µM; in the data active = inhibition above about 50%
Scp1 inh: inhibitors of human Scp-1 phosphatase; Recombinant Scp1, phosphopeptide, malachite green phosphate absorbance; inhibition, % at 20 µM; 0.88% of 340,000 active; AID 493091;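 active = inhibition above about 50% at 20 µM, limit read from the data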;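 also: plate controls were DMSO wells with enzyme for no effect and wells lacking enzyme for full effect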
Target sequence (Q9GZU7 76-261 limits assumed): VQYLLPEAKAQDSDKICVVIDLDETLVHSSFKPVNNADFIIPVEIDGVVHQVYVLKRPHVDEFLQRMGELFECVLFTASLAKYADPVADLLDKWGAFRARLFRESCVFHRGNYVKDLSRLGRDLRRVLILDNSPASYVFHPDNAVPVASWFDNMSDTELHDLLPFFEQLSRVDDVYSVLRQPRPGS
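Times: enzyme reaction 45 min at room temperature, colour 5 min, stabilisation 30 min. Material: SCP-1 catalytic fragment, aa 76-261. Medium: Acidic Tris acetate buffer with magnesium and detergent. Signal: colorimetric free-phosphate detection, absorbance 630 nm. Read-out basis: % inhibition of SCP-1 phosphate liberation. Reagent: Phosphorylated 17-residue peptide substrate.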
STEP inh: STEP (human) phosphatase inhibition; 0.25% of 360,000 active; inhibition, % at 20 µM; P54829; recombinant STEP, OMFP fluorogenic substrate, fluorescence;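 active = inhibition at 20 µM, scaled per plate between control wells, above about 37%, limit read from the data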;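 also: 0% = DMSO with enzyme and substrate and 100% = substrate only without enzyme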
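System: STEP phosphatase, cell-free reaction; Buffer or medium: Bis-Tris pH 6.0 buffer with DTT, detergent; Incubation: 20 min at room temperature, dark; Measured by: fluorescence, 480/540 nm.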
SUMO1 PPI mod: SUMO1-SIM interaction modulation; SUMO1 binding to a labelled peptide, TR-FRET, 1 h; inhibition, % at 20 µM; 0.33% of 360,000 active; AID 602429; P63165; in the data active = inhibition above about 37%
Target sequence (P63165 whole entry, looked up): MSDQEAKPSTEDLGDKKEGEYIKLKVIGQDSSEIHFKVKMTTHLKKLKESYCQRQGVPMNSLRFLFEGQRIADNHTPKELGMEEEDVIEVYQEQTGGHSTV
Scp1 confirm: confirmation of human Scp-1 phosphatase inhibitors; shares compounds with Scp1 inh; recombinant SCP-1 catalytic domain, phosphate release, malachite green absorbance; inhibition, % at 20 µM; 61% of 2,500 active;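 also: plate controls were DMSO with enzyme for no effect and buffer wells lacking enzyme for full effect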
MG interference: counter-screen for Scp-1 inhibitors: colorimetric interference. 2,500 tested, under 10 active. shares compounds with Scp1 inh. Colorimetric interference counterscreen, malachite green absorbance 630 nm. AID 540313. apparent inhibition (interference), % at 20 µM;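 also: compounds added after enzyme reaction finished so only phosphate colour detection is probed; plate controls were DMSO wells with completed Scp-1 reaction for no effect and substrate wells lacking enzyme for full effect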
Scp-1 Tm shift: validation of human Scp-1 inhibitors by thermal shift binding. shares compounds with Scp1 inh. Recombinant SCP1, Sypro Orange thermal shift Tm. thermal shift relative to vanadate control, % at 40 µM. 25% of 1,500 active;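 active = substances whose mean melting-temperature shift, as a percentage of the reference inhibitor's shift, reaches about 5.3%, limit read from the data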;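 also: 0% = Tm of DMSO wells and 100% = Tm with sodium orthovanadate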
The depositor's hits bear a star; . = not tested or not shown.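 The calls were made as follows, unless noted: active = inhibition of at least 30% at 20 µM; inactive = the rest.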

SMILES	LMPTP block	DNMT1 inh	Scp1 inh	STEP inh	SUMO1 PPI mod	Scp1 confirm	MG interference	Scp-1 Tm shift
CCCCC1=CC2=C(c3ccco3)C(=O)C(C)(OC(=O)c3ccc(OC)cc3)C(=O)C2=CN1Cc1ccc2c(c1)OCO2 (stereo unspecified)	23	26	63*	1	-7	5	0	.
CCC(=O)N1CCN(c2ccccc2NC(=O)COc2ccc(C(C)C)cc2)CC1	2	-2	-8	1	7	.	.	.
CCOC(=O)C1CCCN(C(=O)c2ccc(CS(=O)(=O)c3ccc(C)cc3)o2)C1 (stereo unspecified)	0	46	57*	1	5	55*	-11	5
CCOC(=O)c1[nH]c(C)c(C(=O)NCc2ccco2)c1C	0	3	64*	5	1	-8	-16	.
COc1ccc(S(=O)(=O)N(C)C[C@H]2Oc3ccc(NS(=O)(=O)c4ccccc4)cc3C(=O)N([C@H](C)CO)C[C@@H]2C)cc1	-1	0	59*	0	-6	5	-10	.
CCCC(=O)N1CCN(c2nc3c(OC)ccc(Cl)c3s2)CC1	2	0	-4	0	4	.	.	.
COc1ccc(S(=O)(=O)N(CC(=O)NCc2ccccn2)Cc2ccccc2)cc1	0	1	-5	-3	5	.	.	.
COC(=O)c1ccccc1N(C)S(=O)(=O)c1cc2c3c(c1)CCC(=O)N3CCC2	-1	0	-3	0	0	.	.	.
Cc1cc(C)c(NC(=O)COc2nc3ccccc3nc2C)c(C)c1	-2	0	58*	0	-1	-18	-13	.
NS(=O)(=O)c1cccc(NC(=O)CC23CC4CC(C2)CC(CC(=O)Nc2cccc(S(N)(=O)=O)c2)(C4)C3)c1	2	-2	5	-3	1	.	.	.
O=C(CSc1nc2sc3c(c2c(=O)n1-c1ccccc1)CCCC3)N/N=C/c1ccccc1C(=O)O	1	5	78*	76*	5	49*	-8	-5
Nc1cc([N+](=O)[O-])ccc1N1C(=O)CCCC1=O	2	16	64*	4	-8	49*	-8	-16
Cc1ccc(-c2csc(C3=C(O)CN(NC(=O)c4ccc([N+](=O)[O-])cc4)C3=N)n2)cc1	14	36	23	4	-1	.	.	.
CCc1nc2oc3ccccc3c(=O)c2c(=O)n1Cc1ccccc1	-2	-1	-1	0	4	.	.	.
CCCCNS(=O)(=O)c1cccc(NC(=O)[C@@H]2O[C@H](CO)[C@@H](O)[C@H]2O)c1	0	7	.	-1	-3	.	.	.
O=C(Nc1ccc(Br)cn1)c1coc(=O)c(Br)c1	-2	9	69*	2	-6	25	-7	.
C#CCN(C[C@@H]1[C@@H](OC(=O)NCc2ccccc2F)[C@@H](OC(=O)NCc2ccccc2F)Cn2c(=O)ccc(=O)n21)S(=O)(=O)c1ccc(C)cc1	3	-6	.	0	8	.	.	.
CCN(CC(=O)NCc1cccs1)C(=O)COc1cccc(C(F)(F)F)c1	-1	-2	-8	-2	7	.	.	.
O=C1/C(=C\c2ccc(O)cc2)SC(=S)N1c1cccnc1	25	-1	98*	34	-13	16	-13	.
Cc1ccc(CNC(=O)c2cc(=O)c3cc(C)ccc3o2)cc1	29	2	61*	24	12	20	-15	.
CCCCn1c(CCC(=O)O)nc2cc(S(=O)(=O)N3CCCC3)ccc21	0	3	5	-4	5	.	.	.
NC(=O)c1c(NC(=O)C2CC=CCC2C(=O)O)sc2c1CCCCC2 (stereo unspecified)	1	20	58*	38	28	71*	-2	0
OC(CNCC1COc2ccccc2O1)COc1ccccc1F (stereo unspecified)	-1	2	-3	-2	-2	.	.	.
Cc1ccccc1C(=O)Nc1ccc(C(=O)NNC(=O)CCCOc2ccc(Cl)cc2Cl)cc1	18	11	28	1	-2	.	.	.
CCc1nnc(NC(=O)CSC(=S)N2CCOCC2)s1	-1	1	67*	3	5	-8	-10	.
SMILES	LMPTP block	DNMT1 inh	Scp1 inh	STEP inh	SUMO1 PPI mod	Scp1 confirm	MG interference	Scp-1 Tm shift
O=C(Nc1cccc([N+](=O)[O-])c1)Nc1cccc([N+](=O)[O-])c1	10	6	69*	3	-12	66*	-21	17*
CC1CCN(C(=O)c2cc(-c3ccccc3O)on2)CC1	0	9	53*	-3	-3	-17	-13	.
O=C(COC(=O)c1ccco1)NCc1ccco1	-1	0	0	-3	1	.	.	.
Cn1nc2c(c1C(=O)O)CCCC2	0	41	60*	-6	1	67*	1	-5
O=C(O)c1cccc2c1/C(=N/Nc1ccc([N+](=O)[O-])cc1[N+](=O)[O-])c1ccccc1-2	13	-3	86*	17	-4	57*	-15	12*
O=C(CCN1C(=O)S/C(=C\c2ccc(Cl)cc2)C1=O)Nc1ccc(C(=O)O)cc1	12	1	80*	8	-23	72*	-13	-4
O=C(Nc1ccccc1)Nc1nnc(SCc2ccc(Cl)cc2)s1	0	9	-4	-2	1	.	.	.
CCCCn1c(SCC(=O)NCc2ccco2)nnc1-c1ccoc1C	1	41	97*	3	22	77*	-12	-3
O=C(O)/C=C\c1cc2c(cc1[N+](=O)[O-])OCO2	5	4	-5	2	-12	.	.	.
CCn1c(SCC(=O)N2CCc3ccccc32)nnc1-c1c[nH]c2ccccc12	2	4	4	-3	-4	.	.	.
O=C(CCN1C(=O)c2cccc3cccc(c23)C1=O)NCc1cccnc1	-1	2	-5	-1	-18	.	.	.
CC(=O)C(=Cc1ccc(Cl)cc1)C(=O)c1ccccc1	0	5	.	1	8	.	.	.

High-throughput results: PubChem, Sanford-Burnham Center for Chemical Genomics
